The test system of data set [1] is Staphylococcus aureus. Nature of the data set: In vivo anti-virulence activity against methicillin-resistant Staphylococcus aureus Mu50 infected in BALB/c mouse model assessed as reduction in bacterial load in heart at 0.1 mg bid for 3.5 days administered intraperitoneally 6 hrs post infection by serial dilution method. Further details: scale not given: the % may be the effect or the level left. The data set is classed as functional. The method in brief: (§1)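 Mice were challenged with 1.3 × 10^9 CFU Mu50. Compound was given intraperitoneally, either 24 h before or 6 h after infection. Log10 CFU was counted in kidneys and hearts.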

For data set [2], the target named is T1, 4,4'-diapophytoene desaturase (4,4'-diaponeurosporene-forming) (Staphylococcus aureus (strain Mu50 / ATCC 700699), UniProt Q99R76).
T1 sequence (Q99R76 whole entry): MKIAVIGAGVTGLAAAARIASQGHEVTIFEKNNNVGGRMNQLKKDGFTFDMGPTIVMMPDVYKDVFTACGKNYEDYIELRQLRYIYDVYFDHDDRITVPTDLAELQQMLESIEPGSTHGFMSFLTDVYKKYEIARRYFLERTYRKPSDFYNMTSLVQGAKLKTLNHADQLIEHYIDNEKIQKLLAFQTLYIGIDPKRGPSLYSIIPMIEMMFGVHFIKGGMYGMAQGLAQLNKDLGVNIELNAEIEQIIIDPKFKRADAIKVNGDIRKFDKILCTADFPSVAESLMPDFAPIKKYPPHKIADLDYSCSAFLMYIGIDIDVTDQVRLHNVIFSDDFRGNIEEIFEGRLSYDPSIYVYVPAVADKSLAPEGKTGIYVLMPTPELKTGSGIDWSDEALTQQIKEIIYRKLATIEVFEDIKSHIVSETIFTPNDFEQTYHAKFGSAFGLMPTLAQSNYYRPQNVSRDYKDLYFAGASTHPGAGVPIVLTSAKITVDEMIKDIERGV
The data set can be described thus: Inhibition of CrtN in methicillin-resistant Staphylococcus aureus Mu50 assessed as reduction in staphyloxanthin levels after 48 hrs by spectrophotometric method-based pigment inhibition assay. More on the design: species or system Staphylococcus aureus subsp. aureus Mu50.

For data set [3], the system named is Staphylococcus aureus. Nature of the data set: In vivo anti-virulence activity against methicillin-resistant Staphylococcus aureus NRS271 infected in BALB/c mouse model assessed as reduction in bacterial load in kidneys at 0.4 mg bid for 3.5 days administered intraperitoneally 6 hrs post infection by serial dilution method. Further details: scale not given: the % may be the effect or the level left. The class given is functional. The essentials: (§2)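 Mice (n=10 per group) infected retro-orbitally with S. aureus Mu50 (1.1 × 10^9 or 1.3 × 10^9 CFU) or NRS271 (2.3 × 10^8 CFU). Compound given i.p. b.i.d., either 6 h after infection for 3.5 d or 24 h before infection for 4.5 d. Mice killed after 4.5 d; log10 CFU per organ counted in kidneys and hearts. Two-tailed Mann−Whitney test.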

The nature of data set [4]: Cytotoxicity against HEK293 cells after 43 hrs by Alamar blue dye-based fluorescence assay. The data set is classed as cell-based. To be noted: human. (In general: Alamar Blue is a resazurin reagent that responds to reducing activity.)
In data set [5] the test system is Staphylococcus aureus. Nature of the data set: In vivo anti-virulence activity against methicillin-resistant Staphylococcus aureus Mu50 infected in BALB/c mouse model assessed as reduction in bacterial load in kidneys at 0.4 mg bid for 3.5 days administered intraperitoneally 6 hrs post infection by serial dilution method. The data set is classed as functional. Further details: scale not given: the % may be the effect or the level left. The method in brief:
as §2

Data set [6] deals with T2, 4,4'-diapophytoene desaturase (4,4'-diaponeurosporene-forming) (Staphylococcus aureus (strain MW2), UniProt Q8NUQ6).
T2 sequence (Q8NUQ6 whole entry): T1 sequence (Q99R76 whole entry) with R500Q
Nature of the data set: Inhibition of CrtN in methicillin-resistant Staphylococcus aureus USA400 MW2 assessed as reduction in staphyloxanthin levels after 48 hrs by spectrophotometric method-based pigment inhibition assay. More on the design: species or system Staphylococcus aureus subsp. aureus MW2.

In data set [7] the test system is Staphylococcus aureus. Nature of the data set: Antibacterial activity against Staphylococcus aureus Newman assessed as change in bacterial growth at 0.2 mM […]. The data set is classed as functional.
Data set [8] concerns Staphylococcus aureus. Nature of the data set: In vivo anti-virulence activity against methicillin-resistant Staphylococcus aureus NRS271 infected in BALB/c mouse model assessed as reduction in bacterial load in kidneys at 0.4 mg bid for 4.5 days administered intraperitoneally 24 hrs prior to infection by serial dilution method. The class given is functional. More on the design: scale not given: the % may be the effect or the level left. The method in brief:
as §2

Data set [9] deals with Staphylococcus aureus. Nature of the data set: Antibacterial activity against methicillin-resistant Staphylococcus aureus USA400 MW2 assessed as change in bacterial growth at 0.2 mM […]. The data set is classed as functional.
Data set [10] deals with Staphylococcus aureus. The data set can be described thus: In vivo anti-virulence activity against methicillin-resistant Staphylococcus aureus Mu50 infected in BALB/c mouse model assessed as reduction in bacterial load in kidneys at 0.1 mg bid for 4.5 days administered intraperitoneally 24 hrs prior to infection by serial dilution method. The class given is functional. More on the design: scale not given: the % may be the effect or the level left. The method in brief:
as §2

In data set [11] the target is T3, 4,4'-diapophytoene desaturase (4,4'-diaponeurosporene-forming) (Staphylococcus aureus (strain Newman), UniProt O07855).
T3 sequence (O07855 whole entry): T1 sequence (Q99R76 whole entry)
The data set can be described thus: Inhibition of CrtN in Staphylococcus aureus Newman assessed as reduction in staphyloxanthin levels after 48 hrs by spectrophotometric method-based pigment inhibition assay. Further details: species or system Staphylococcus aureus subsp. aureus str. Newman.

The subject of data set [12] is Staphylococcus aureus. Nature of the data set: In vivo anti-virulence activity against methicillin-resistant Staphylococcus aureus NRS271 infected in BALB/c mouse model assessed as reduction in bacterial load in kidneys at 0.1 mg bid for 3.5 days administered intraperitoneally 6 hrs post infection by serial dilution method. The class given is functional. More on the design: scale not given: the % may be the effect or the level left. The method in brief:
as §2

Data set [13] deals with Staphylococcus aureus. Nature of the data set: Chemo-sensitization activity in human whole blood infected with compound-pre-treated non-pigmented Staphylococcus aureus Newman strain assessed as whole blood-induced bacterial killing by measuring survival rate at 1 uM after 6 hrs by serial dilution method (reference value: 13.3%). The data set is classed as functional.
Data set [14] has as its system Staphylococcus aureus. The data set can be described thus: In vivo anti-virulence activity against Staphylococcus aureus Newman infected in BALB/c mouse model assessed as reduction in bacterial load in kidneys at 0.1 mg bid for 3.5 days administered intraperitoneally 6 hrs post infection by serial dilution method. The class given is functional, organism-based. The essentials:
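Mice (n=10 per group) got 2.3 × 10^7 CFU S. aureus Newman by retro-orbital injection. Compound was given intraperitoneally b.i.d., either 24 h before infection (4.5 d) or 6 h after infection (3.5 d). Mice were sacrificed after 4.5 d and CFU counted in kidneys and hearts. Groups were compared by two-tailed Mann-Whitney test.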

In data set [15] the test system is Staphylococcus aureus. The data set can be described thus: In vivo anti-virulence activity against methicillin-resistant Staphylococcus aureus Mu50 infected in BALB/c mouse model assessed as reduction in bacterial load in heart at 0.1 mg bid for 4.5 days administered intraperitoneally 24 hrs prior to infection by serial dilution method. The data set is classed as functional. Further details: scale not given: the % may be the effect or the level left. The method in brief: as §1

Data set [16] concerns Staphylococcus aureus. Nature of the data set: Antibacterial activity against methicillin-resistant Staphylococcus aureus USA300 LAC assessed as change in bacterial growth at 0.2 mM […]. The class given is functional.
Data set [17] concerns Staphylococcus aureus. Nature of the data set: In vivo anti-virulence activity against methicillin-resistant Staphylococcus aureus NRS271 infected in BALB/c mouse model assessed as reduction in bacterial load in kidneys at 0.1 mg bid for 4.5 days administered intraperitoneally 24 hrs prior to infection by serial dilution method. The class given is functional. Further details: scale not given: the % may be the effect or the level left. The essentials:
as §2

Residue numbers refer to the chain shown, from its start. Active and inactive are the calls of the source. The rule behind the calls is not given here. Where only a bound is given, the exact number is not on record here.

Broadly, the IC50 is the concentration that inhibits the measured activity by half. By CC50 is commonly meant the concentration at which the toxic effect on the cells reaches its halfway point. Regarding `CN(C/C=C/c1ccc(-c2ccccc2)cc1)Cc1cccc2cc[nH]c12.Cl`, the Activity in data set [1], in [3], in [5], in data set [8], in data set [10] and in [12] was more than 95% each time. Moreover, the Activity in data set [15] and in data set [17] was more than 95% in each case. Also, the IC50 in data set [2] is 0.4 nM; in [6], 8 nM; in [11] it was 3.3 nM. Further, in data set [4], the CC50 at 43 h was found to be 26500 nM. Also, the outcome in [7], in data set [9], in [14] and in data set [16] was inactive. Further, the outcome in data set [13] was Active.
For the compound `CN(C/C=C/c1ccc(-c2ccccc2)cc1)Cc1coc2ccccc12.Cl`, the Activity in data set [1], in data set [3], in data set [5], in [8], in data set [10] and in [12] was more than 95% each time. In addition, the Activity in data set [15] and in [17] was more than 95% in each case. For the same compound, the IC50 in data set [2] was determined as 0.8 nM; in [6], 7.9 nM; in data set [11], 2 nM. Also, in data set [4], the CC50 at 43 h was 48100 nM. Moreover, the outcome in data set [7], in [9] and in [16] was inactive. The survival at 1 µM in data set [13] was determined as 1.3%. In addition, the outcome in data set [14] was Active.

These data come from ChEMBL document CHEMBL4024779, “Novel Terminal Bipheny-Based Diapophytoene Desaturases (CrtN) Inhibitors as Anti-MRSA/VISR/LRSA Agents with Reduced hERG Activity” (J Med Chem, 2018).
